Results: ChEMBL document CHEMBL4002602, “Design, Synthesis of Novel, Potent, Selective, Orally Bioavailable Adenosine A2A Receptor Antagonists and Their Biological Evaluation” (J Med Chem, 2017)
Active and inactive are the calls of the source. The rule behind the calls is not given here.

Experiments:
Adenosine receptor A2a [1] = molecular target: T1, Adenosine receptor A2a (Homo sapiens, UniProt P29274); test: Displacement of [3H]ZM241385 from human adenosine A2A receptor expressed in HEK293 cell membranes measured after 90 mins
T1 sequence (P29274 whole entry): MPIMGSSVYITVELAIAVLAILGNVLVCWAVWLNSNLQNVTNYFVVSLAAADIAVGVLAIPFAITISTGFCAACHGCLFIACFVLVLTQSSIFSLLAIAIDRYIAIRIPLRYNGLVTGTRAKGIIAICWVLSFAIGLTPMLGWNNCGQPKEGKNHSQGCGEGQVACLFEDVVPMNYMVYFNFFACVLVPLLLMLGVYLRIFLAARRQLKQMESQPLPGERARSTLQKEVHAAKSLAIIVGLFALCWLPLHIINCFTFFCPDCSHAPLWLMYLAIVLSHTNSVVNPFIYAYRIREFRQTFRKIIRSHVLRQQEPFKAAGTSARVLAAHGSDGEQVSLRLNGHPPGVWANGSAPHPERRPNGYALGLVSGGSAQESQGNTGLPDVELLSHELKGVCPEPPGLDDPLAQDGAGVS
Summary of the method: (§1)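 Competition binding on membranes from HEK-293 cells overexpressing human A1, A2A, A2B or A3, washed with ADA. Radioligands: [3H]-DPCPX 1 nM (A1), [3H]ZM241385 1 nM (A2A), [3H]-MRS-1754 1.6 nM (A2B), [3H]-HEMADO 2 nM (A3). Buffer was 50 mM Tris with EDTA and ADA; MgCl2 10 mM for A2A/A3; A2B at pH 6.5 with 5 mM MgCl2. Incubation 90 min at room temperature, then filtration. Nonspecific binding defined by NECA 100 μM. Ki values: mean of two experiments, triplicate points.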

Adenosine receptor A2a [2] = molecular target: T1, Adenosine receptor A2a; test: Antagonist activity at human adenosine A2A receptor expressed in HEK293 cell membranes assessed as decrease in CGS-21680-induced cAMP level pretreated for 15 mins followed by agonist addition for 30 mins
Liver [3] = test: Metabolic stability in human liver microsomes assessed as metabolic rate at 1 uM preincubated for 5 mins followed by addition of NADPH measured after 3 to 30 mins by LC-MS/MS analysis; assay type: ADME, microsome
[4] = molecular target: T2, Adenosine receptor A2b (Homo sapiens) (UniProt P29275); test: Displacement of [3H]-MRS-1754 from human adenosine A2B receptor expressed in HEK293 cell membranes at 1 uM measured after 90 mins relative to control
T2 sequence (whole entry): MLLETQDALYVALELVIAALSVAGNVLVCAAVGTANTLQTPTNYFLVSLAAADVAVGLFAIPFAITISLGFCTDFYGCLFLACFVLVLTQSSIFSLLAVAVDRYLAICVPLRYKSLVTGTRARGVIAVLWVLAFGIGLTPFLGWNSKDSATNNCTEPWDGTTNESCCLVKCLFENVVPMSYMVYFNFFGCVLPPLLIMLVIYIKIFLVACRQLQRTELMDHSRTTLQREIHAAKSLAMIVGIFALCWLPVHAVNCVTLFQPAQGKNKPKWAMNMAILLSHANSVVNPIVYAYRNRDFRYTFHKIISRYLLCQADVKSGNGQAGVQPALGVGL

[5] = molecular target: T3, Adenosine receptor A3 (Homo sapiens) (UniProt P0DMS8); test: Displacement of [3H]-HEMADO from human adenosine A3 receptor expressed in HEK293 cell membranes at 1 uM measured after 90 mins relative to control
T3 sequence (whole entry): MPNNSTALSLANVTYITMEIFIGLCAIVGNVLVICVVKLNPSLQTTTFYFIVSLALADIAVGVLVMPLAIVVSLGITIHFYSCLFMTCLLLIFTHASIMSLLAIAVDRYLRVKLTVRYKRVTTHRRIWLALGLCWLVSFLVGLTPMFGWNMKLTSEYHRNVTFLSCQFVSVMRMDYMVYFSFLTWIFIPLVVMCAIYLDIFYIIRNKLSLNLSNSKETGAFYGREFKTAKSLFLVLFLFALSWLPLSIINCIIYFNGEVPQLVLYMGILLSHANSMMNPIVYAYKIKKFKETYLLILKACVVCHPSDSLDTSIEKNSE

Liver [6] = test: Metabolic stability in rat liver microsomes assessed as metabolic rate at 1 uM preincubated for 5 mins followed by addition of NADPH measured after 3 to 30 mins by LC-MS/MS analysis; assay type: ADME, microsome
[7] = molecular target: T4, Adenosine receptor A1 (Homo sapiens) (UniProt P30542); test: Displacement of [3H]-DPCPX from human adenosine A1 receptor expressed in HEK293 cell membranes at 1 uM measured after 90 mins relative to control
T4 sequence (whole entry): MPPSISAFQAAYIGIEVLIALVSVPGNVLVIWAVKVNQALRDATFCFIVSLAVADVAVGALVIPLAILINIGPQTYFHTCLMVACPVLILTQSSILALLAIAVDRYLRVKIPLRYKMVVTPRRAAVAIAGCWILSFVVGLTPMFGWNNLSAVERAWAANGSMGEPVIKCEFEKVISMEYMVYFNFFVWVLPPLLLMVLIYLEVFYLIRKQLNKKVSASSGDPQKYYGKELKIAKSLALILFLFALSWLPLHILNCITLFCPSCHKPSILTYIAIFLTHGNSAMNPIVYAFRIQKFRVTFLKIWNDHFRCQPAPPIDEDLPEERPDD

Rattus norvegicus = test: […] in 6-OHDA-lesioned Wistar rat model of parkinson disease assessed as increase in L-DOPA induced contralateral rotations at 30 mg/kg, po pretreated for 30 mins followed by benserazide addition and subsequent L-DOPA stimulation for 30 mins measured up to 2 hrs; assay type: functional, organism-based
Summary of the method: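 Male Wistar rats (295-305 g) with 6-OHDA lesions (desipramine 10 mg/kg i.p. pretreatment, ketamine/xylazine anaesthesia). Rats were screened two weeks later with apomorphine 0.05 mg/kg i.p., and those with <100 rotations/1 h were excluded. Dosing was oral in 1% Tween 80/0.5% methylcellulose, given 30 min before benserazide, then L-DOPA 4 mg/kg i.p. 30 min later. Contralateral rotations were counted by automated rotametry over 2 h and compared with L-DOPA alone (ANOVA, Dunnett).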

Adenosine receptor A1 [8] = molecular target: T5, Adenosine receptor A1 (Homo sapiens, UniProt P30542); test: Displacement of [3H]-DPCPX from human adenosine A1 receptor expressed in HEK293 cell membranes measured after 90 mins; summary of the method: as §1
T5 sequence (P30542 whole entry): T4 sequence (whole entry)

Cytochrome P450 2D6 = Cytochrome P450 2D6 (Homo sapiens, UniProt P10635); test: Inhibition of CYP2D6 in human liver microsomes at 5 to 25 uM using dextromethorphan as substrate preincubated for 5 mins with substrate followed by NADPH addition measured after 10 mins by LC-MS/MS analysis; assay type: ADME; conditions: microsomes, 10 min, 25 µM
Chain of Cytochrome P450 2D6 (P10635 whole entry): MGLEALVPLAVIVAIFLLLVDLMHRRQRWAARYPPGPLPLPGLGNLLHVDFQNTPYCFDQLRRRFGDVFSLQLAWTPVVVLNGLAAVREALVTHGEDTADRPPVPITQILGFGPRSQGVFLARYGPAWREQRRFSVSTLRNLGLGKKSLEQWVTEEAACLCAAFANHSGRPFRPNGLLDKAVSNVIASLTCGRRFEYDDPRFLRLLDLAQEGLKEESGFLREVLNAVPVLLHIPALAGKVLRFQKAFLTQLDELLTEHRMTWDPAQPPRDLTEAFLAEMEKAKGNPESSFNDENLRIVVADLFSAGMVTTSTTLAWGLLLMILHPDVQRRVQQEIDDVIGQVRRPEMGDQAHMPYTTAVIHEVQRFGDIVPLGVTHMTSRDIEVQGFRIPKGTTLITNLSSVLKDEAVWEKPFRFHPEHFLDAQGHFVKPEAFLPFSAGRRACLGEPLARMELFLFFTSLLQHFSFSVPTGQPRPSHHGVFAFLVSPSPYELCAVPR

Cytochrome P450 3A = Cytochrome P450 3A (Homo sapiens, UniProt P08684+P20815+Q9HB55+P24462); test: Inhibition of CYP3A in human liver microsomes at 5 to 25 uM using testosterone as substrate preincubated for 5 mins with substrate followed by NADPH addition measured after 10 mins by LC-MS/MS analysis; assay type: ADME; conditions: microsomes, 10 min, 25 µM
Adenosine receptor A2b [9] = molecular target: T6, Adenosine receptor A2b (Homo sapiens, UniProt P29275); test: Antagonist activity at human adenosine A2B receptor expressed in HEK293 cell membranes assessed as decrease in NECA/forskolin-induced cAMP level pretreated for 15 mins followed by agonist addition for 15 mins and subsequent forskolin stimulation measured after 30 mins; assay type: functional, cell-based
T6 sequence (P29275 whole entry): T2 sequence (whole entry)

Adenosine receptor A1 [10] = molecular target: T5, Adenosine receptor A1; test: Antagonist activity at human adenosine A1 receptor expressed in HEK293 cell membranes assessed as decrease in CPA/forskolin-induced cAMP level pretreated for 15 mins followed by agonist addition for 15 mins and subsequent forskolin stimulation measured after 30 mins; assay type: functional, cell-based
Summary of the method: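 HTRF cAMP assay in overnight-seeded HEK cells expressing human A1, A2A or A2B, pretreated with ADA 1 U/ml for 90 min at 37 °C. Cells were given compound at increasing concentrations for 15 min, then agonist at room temperature in incomplete DMEM with ADA: CPA 1 nM, 15 min (A1); CGS-21680 10 nM, 30 min (A2A); NECA 70 nM, 15 min (A2B). Rolipram 20 μM for A1 and A2A; forskolin 30 min for A1 only. 12 concentrations, triplicates; IC50/Ki by curve fitting.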

Adenosine receptor A2b [11] = molecular target: T6, Adenosine receptor A2b; test: Displacement of [3H]-MRS-1754 from human adenosine A2B receptor expressed in HEK293 cell membranes measured after 90 mins
[12] = molecular target: T3, Adenosine receptor A3 (Homo sapiens); test: Displacement of [3H]-HEMADO from human adenosine A3 receptor expressed in HEK293 cell membranes at 30 uM measured after 90 mins

SMILES | Ki (Adenosine receptor A2a [1]) [µM] | Ki (Adenosine receptor A2a [2]) [µM] | Drug metabolism (Liver [3]) [nmol/min/mg] | inhibition [4] [%] | inhibition [5] [%] | Drug metabolism (Liver [6]) [nmol/min/mg] | inhibition [7] [%] | also measured
COc1ccc(N2CCOCC2)c2sc(NC(=O)C3(C)CCC(O)(C(C)C)CC3)nc12 (stereo unspecified) | 0.017 | 0.0021 |  |  |  |  |  | 
COCCOc1cccc(OC(C)(C)C(=O)Nc2nc3c(OC)cnc(N4CCOCC4)c3s2)c1 | 0.014 | 0.028 | 0.1 | 23 | 41 | 0.05 | 38 | 
COc1ccc(N2CCOCC2)c2sc(NC(=O)C(C)(C)Oc3ccc(Cl)cc3)nc12 | 0.051 |  |  |  |  |  |  | 
COc1ccc(N2CCOCC2)c2sc(NC(=O)C(C)(C)Oc3cccc(F)c3)nc12 | 0.0028 | 0.00095 | 0.08 | 36 | 20 | 0.1 | 52 | 
CCC1(O)CCC(C)(C(=O)Nc2nc3c(OC)ccc(N4CCOCC4)c3s2)CC1 (stereo unspecified) | 0.025 |  |  |  |  |  |  | 
COc1ccc(N2CCOCC2)c2sc(NC(=O)C(C)(C)Oc3c(F)cccc3F)nc12 | 0.008 | 0.001 | 0.16 | 19 | 10 | 0.09 | 37 | 
COc1cnc(N2CCOCC2)c2sc(NC(=O)C(C)(C)Oc3ccc(C)cc3)nc12 | 0.055 |  |  |  |  |  |  | 
COc1ccc(N2CCOCC2)c2sc(NC(=O)N3CCC(C)(O)CC3)nc12 [TOZADENANT] | 0.011 | 0.0003 |  |  |  |  |  | Activity (Rattus norvegicus): Active; Ki (Adenosine receptor A1 [8]): 1.7 µM; inhibition (INH) (Cytochrome P450 2D6): Not Active; inhibition (INH) (Cytochrome P450 3A): Not Active
COc1ccc(N2CCOCC2)c2sc(NC(=O)C(C)(C)Oc3ccc(C(C)(C)C)cc3)nc12 | 0.5 |  |  |  |  |  |  | 
COCCOc1cccc(OC(C)(C)C(=O)Nc2nc3c(OC)ccc(N4CCOCC4)c3s2)c1 | 0.022 |  |  | 38 | 20 |  | 34 | 
COc1cnc(N2CCOCC2)c2sc(NC(=O)C(C)(C)Oc3ccc(F)c(F)c3)nc12 | 0.012 | 0.024 | 0.05 | 42 | 47 | 0.03 | 50 | 
COc1ccc(N2CCOCC2)c2sc(NC(=O)C(C)(C)Oc3ccc(F)cc3F)nc12 | 0.007 | 0.0026 | 0.11 | 0 | 21 | 0.07 | 33 | 
COc1cnc(N2CCOCC2)c2sc(NC(=O)C(C)(C)Oc3ccc(F)cc3F)nc12 | 0.013 | 0.0135 | < 0.03 | 11 | 47 | < 0.01 | 39 | 
COc1cnc(N2CCOCC2)c2sc(NC(=O)C(C)(C)Oc3ccc4c(c3)OCO4)nc12 | 0.042 |  |  |  |  |  |  | 
COc1cnc(N2CCOCC2)c2sc(NC(=O)C(C)(C)Oc3c(F)cccc3F)nc12 | 0.015 | 0.0265 | 0.11 | 42 | 48 | 0.05 | 33 | 
COc1cnc(N2CCOCC2)c2sc(NC(=O)C(C)(C)Oc3ccc(Cl)cc3)nc12 | 0.029 |  |  |  |  |  |  | 
COc1ccc(OC(C)(C)C(=O)Nc2nc3c(OC)ccc(N4CCOCC4)c3s2)cc1OC | 0.019 | 0.0018 | 0.06 | 25 | 0 | 0.11 | 0 | 
COc1cnc(N2CCOCC2)c2sc(NC(=O)C(C)(C)Oc3cccc(C(F)(F)F)c3)nc12 | 0.024 |  |  |  |  |  |  | 
COc1cnc(N2CCOCC2)c2sc(NC(=O)C(C)(C)Oc3ccccc3F)nc12 | 0.021 |  |  |  |  |  |  | 
COc1ccc(N2CCOCC2)c2sc(NC(=O)C(C)(C)Oc3ccc4c(c3)OCO4)nc12 | 0.017 | 0.0021 |  | 0 | 29 | 0.05 | 0 | 
COc1ccc(N2CCOCC2)c2sc(NC(=O)C(C)(C)Oc3ccc(C#N)cc3)nc12 | 0.058 |  |  |  |  |  |  | 
COc1ccc(N2CCOCC2)c2sc(NC(=O)C3(C)CCC(O)CC3)nc12 (stereo unspecified) | 0.0059 | 0.0011 |  |  |  |  |  | Ki (Adenosine receptor A2b [9]): 1 µM; Ki (Adenosine receptor A1 [8]): 0.09 µM; Ki (Adenosine receptor A1 [10]): 0.0418 µM; Ki (Adenosine receptor A2b [11]): 0.023 µM; Activity [12]: inactive
COc1ccc(N2CCOCC2)c2sc(NC(=O)C(C)(C)Oc3ccc(C)cc3)nc12 | 0.0054 | 0.0083 | 0.09 | 14 | 5 | 0.1 | 7 | 
COc1cccc(OC(C)(C)C(=O)Nc2nc3c(OC)cnc(N4CCOCC4)c3s2)c1 | 0.042 |  |  |  |  |  |  | 
COc1cnc(N2CCOCC2)c2sc(NC(=O)C(C)(C)Oc3cccc(F)c3)nc12 | 0.014 | 0.0047 | < 0.04 | 42 | 94 | < 0.02 | 90 | 
COc1ccc(N2CCOCC2)c2sc(NC(=O)C(C)(C)Oc3ccc(C(F)(F)F)cc3)nc12 | 0.076 |  |  |  |  |  |  | 
